Bioassay records from PubChem.
DSG3 Ab inh: inhibitors of pemphigus antibody binding to human desmoglein-3 | binding (percent of control), % at 10 µM | DSG3-coupled beads, scFv-anti-DSG3-GFP binding, flow cytometry; hits give low values | actives 0.48% (n = 310,000) | AID 588358 | P32926;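 active means binding more than 3 SD below its plate's average and above zero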;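 further: hits lower antibody fragment binding to DSG3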
pCIP destab: compounds decreasing mouse p/CIP protein stability. Q05BA5. F442A p/CIP-EGFP cells, EGFP fluorescence, 16 h. decrease of EGFP signal, % at 10 µM. actives 0.01% (n = 290,000). AID 1984;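 active means EGFP signal decrease of at least 30% at 10 µM or well 3 SD below plate mean, unless failing retest; inactive means the rest, including hits failing retest or dose response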
CHT allo act: human CHT allosteric activation; actives 0.49% (n = 310,000); Q9GZV3; CHT-expressing cells, membrane potential dye, choline EC20; hits give high values; LV-AA mutant CHT in HEK293 cells; AID 488977; B-score at 10 µM;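 active means initial fluorescence not abnormally high and integrated response B-score, plate-corrected, over 3 SD above library mean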
CHT inh: human CHT choline transport inhibition; Q9GZV3; actives 0.86% (n = 310,000); CHT-expressing cells, membrane potential dye, choline response; hits give low values; AID 488975; B-score at 10 µM;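 active means B-score over 3 SD under the library average, and starting fluorescence ratio not unusually high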;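 further: choline stimulus applied at its EC90 after an EC20 pre-addition; B-score computed on integrated fluorescence ratio after choline addition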
T cell HTS: T cell immune modulation candidate; response (vesicle binding), % at 7 µM; actives 0.068% (n = 330,000); 2C CD8+ T cell-vesicle binding, flow cytometry; hits give low values; AID 2052;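 active means response, share of CD8 T cells binding vesicles, and their 90th percentile fluorescence all below set limits, cut at about 80% in these data, passing the limit was not always enough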;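 further: values below 100% mean blocked vesicle binding to the CD8+ T cells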
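Also added: QL9-peptide-loaded Drosophila micro-vesicles bearing Ld, ICAM-1 and B7-1; Test system: purified 2C TCR transgenic mouse naive CD8+ T cells; Measured by: cytometric PE anti-B7-1 and Alexa647 anti-CD8 signals after 1% paraformaldehyde fixation; Timing: binding step 1.5 h, 37 °C, antibody labelling 20 min, ice.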
GPR7 antag: antagonists of human GPR7 (neuropeptides B/W receptor 1); inhibition, % at 4.4 µM; P48145; GPR7-expressing cells, fluorescence antagonist assay; actives 1.1% (n = 290,000); AID 1861; in the data active means inhibition above about 16%, passing the limit was not always enough;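 further: cells stimulated with the agonist NPW; 0% = agonist with vehicle and 100% = vehicle without agonist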
Target sequence (P48145 whole entry, looked up): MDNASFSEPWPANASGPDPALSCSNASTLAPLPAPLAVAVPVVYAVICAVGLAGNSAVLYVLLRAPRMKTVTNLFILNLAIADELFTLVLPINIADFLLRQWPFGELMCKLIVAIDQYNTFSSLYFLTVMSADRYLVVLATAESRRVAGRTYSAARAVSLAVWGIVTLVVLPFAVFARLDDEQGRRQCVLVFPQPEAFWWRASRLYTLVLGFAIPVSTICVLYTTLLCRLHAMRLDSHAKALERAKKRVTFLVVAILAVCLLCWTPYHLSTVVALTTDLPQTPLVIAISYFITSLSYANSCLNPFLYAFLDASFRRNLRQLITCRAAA
GPR7 antag conf: human GPR7 antagonism, confirmation assay; shares compounds with GPR7 antag; GPR7-expressing cells, calcium fluorescence antagonist mode; inhibition, % at 4.4 µM; actives 52% (n = 2,400); in the data active means inhibition above about 24%;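 further: stimulated with the GPR7 agonist NPW; 0% = agonist plus vehicle and 100% = vehicle alone without agonist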
MCHR1 antag: counter-screen for GPR7 antagonists: antagonists of human MCHR1; shares compounds with GPR7 antag; inhibition, % at 4.4 µM; actives 62% (n = 2,400); AID 2148; MCHR1-expressing cells, fluorescence antagonist assay; in the data active means inhibition above about 22%;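 further: 0% = vehicle with agonist and 100% = vehicle without agonist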
* marks the source's active call; other numbers are inactive results. An excerpt weighted towards active compounds, which were near 2.3% of everything screened.

How did S=C(Nc1ccc(Cl)c(Cl)c1)NC1CCN(Cc2ccccc2)CC1 do in these assays?
DSG3 Ab inh: 114.1; pCIP destab: -9.7; CHT allo act: inactive; CHT inh: inactive; T cell HTS: 376.2; GPR7 antag: 32.9*; GPR7 antag conf: 70.1*; MCHR1 antag: 94.4*

How did CSc1nnc(N2C(=O)C(O)=C(C(=O)c3ccco3)C2c2ccccc2F)s1 (centres undefined) do in these assays?
DSG3 Ab inh: 104.9; pCIP destab: -43.0; CHT allo act: inactive; CHT inh: inactive; T cell HTS: 203.6; GPR7 antag: 23.2*; GPR7 antag conf: 3.1; MCHR1 antag: 9.7

How did Cc1ccccc1Oc1ncnc2oc(-c3ccccc3)cc12 do in these assays?
DSG3 Ab inh: 101.1; pCIP destab: 3.8; CHT allo act: inactive; CHT inh: inactive; T cell HTS: 361.9; GPR7 antag: 28.6*; GPR7 antag conf: 30.6*; MCHR1 antag: 16.6

What do the screens show for `COc1ccc(C(=O)NCc2nnc(SCC(=O)Nc3cc(Cl)ccc3OC)o2)cc1`?
DSG3 Ab inh: 122.6; pCIP destab: -1.6; CHT allo act: inactive; CHT inh: inactive; T cell HTS: 369.2; GPR7 antag: 39.8*; GPR7 antag conf: 9.9; MCHR1 antag: 15.4

Results for CC(C(=O)Nc1c2c(cc3c1CCC3)CCC2)N1CCCC1 (centres undefined) ?
DSG3 Ab inh: 117.1; pCIP destab: -9.6; CHT allo act: inactive; CHT inh: inactive; T cell HTS: 394.9; GPR7 antag: 32.1*; GPR7 antag conf: 20.7; MCHR1 antag: 28.2*

What do the screens show for `CCOc1ccc(C(=O)N[C@H](C(=O)N2CCN(c3ncccn3)CC2)C(C)C)cc1`?
DSG3 Ab inh: 108.3

Results for CC(C)CC(NC(=O)C1CCC(C)CC1)C(=O)Nc1cccnc1 (centres undefined) ?
DSG3 Ab inh: 99.6; pCIP destab: -4.8; CHT allo act: inactive; CHT inh: inactive; T cell HTS: 216.0; GPR7 antag: 28.2*; GPR7 antag conf: -13.1; MCHR1 antag: 33.8*

What do the screens show for `Cc1cc(N2CCCCC2)nc(N)n1`?
DSG3 Ab inh: 100.9; pCIP destab: 2.9; CHT allo act: inactive; CHT inh: inactive; T cell HTS: 164.2; GPR7 antag: 42.7*; GPR7 antag conf: 53.3*; MCHR1 antag: 75.2*

What do the screens show for `CN(C)C(=O)c1cc2cc([N+](=O)[O-])ccc2s1`?
DSG3 Ab inh: 87.4; pCIP destab: -1.1; CHT allo act: inactive; CHT inh: inactive; T cell HTS: 321.0; GPR7 antag: 26.4*; GPR7 antag conf: -12.8; MCHR1 antag: 11.7

How did Cc1cccc(NS(=O)(=O)c2ccc(C)c(C(=O)NC3CCN(Cc4ccccc4)CC3)c2)c1 do in these assays?
DSG3 Ab inh: 76.8

How did COc1cccc(C#Cc2ccc3c(c2)O[C@H](CN(C)C)[C@@H](C)CN([C@@H](C)CO)S3(=O)=O)c1 do in these assays?
DSG3 Ab inh: 108.6

What do the screens show for `COC(=O)c1ccc(NC(=O)Nc2ccc([N+](=O)[O-])cc2)cc1`?
DSG3 Ab inh: 115.9; pCIP destab: -4.4; CHT allo act: inactive; CHT inh: inactive; T cell HTS: 675.0; GPR7 antag: 46.7*; GPR7 antag conf: 70.8*; MCHR1 antag: 67.3*

What do the screens show for `CCCCN(C(=O)CCN1C(=O)C2CC=CCC2C1=O)c1c(N)n(CCCC)c(=O)[nH]c1=O` (centres undefined)?
DSG3 Ab inh: 103.5

What do the screens show for `O=C(Cc1nc2ccccc2s1)c1ccc(O)cc1O`?
pCIP destab: -6.8; CHT allo act: inactive; CHT inh: inactive; T cell HTS: 719.5; GPR7 antag: 25.3*; GPR7 antag conf: 7.8; MCHR1 antag: 3.6

How did CC(c1ccon1)N(C)C(=O)CCc1nnc(C2(c3ccc(Cl)cc3)CCC2)o1 (centres undefined) do in these assays?
DSG3 Ab inh: 94.1; pCIP destab: -14.6; CHT allo act: inactive; CHT inh: inactive; T cell HTS: 102.3; GPR7 antag: 25.0*; GPR7 antag conf: -5.6; MCHR1 antag: 3.9

What do the screens show for `CC12CCC(C(=NO)C1=O)C2(C)C` (centres undefined)?
DSG3 Ab inh: 86.2

How did Cc1ccc(C(c2nnnn2C(C)(C)C)N2CCN(C3CCCC3)CC2)cc1 (centres undefined) do in these assays?
pCIP destab: -18.4; CHT allo act: inactive; CHT inh: inactive; T cell HTS: 156.1; GPR7 antag: -5.5

Results for Cc1cccc(OCC(=O)NC(=S)NNC(=O)c2ccncc2)c1 ?
pCIP destab: -9.6; CHT allo act: inactive; CHT inh: inactive; T cell HTS: 451.6; GPR7 antag: -3.1

Results for CCCCNCC(O)(c1ccc(Cl)cc1)c1ccc(Cl)cc1 ?
DSG3 Ab inh: 105.2; pCIP destab: -10.8; CHT allo act: inactive; CHT inh: inactive; T cell HTS: 218.8; GPR7 antag: 27.3*; GPR7 antag conf: 55.2*; MCHR1 antag: 64.5*

Results for O=C1C=CC(=O)N1c1ccc(O)cc1 ?
DSG3 Ab inh: 93.1; pCIP destab: 3.2; CHT allo act: inactive; CHT inh: inactive; T cell HTS: 107.1; GPR7 antag: -6.8

What do the screens show for `CCOC(=O)CNS(=O)(=O)c1cc(-c2nnc(Nc3ccc4c(c3)OCO4)c3ccccc23)ccc1C`?
DSG3 Ab inh: 103.8; pCIP destab: -1.3; CHT allo act: inactive; CHT inh: inactive; T cell HTS: 56.4; GPR7 antag: 35.9*; GPR7 antag conf: 46.9*; MCHR1 antag: 78.3*

Results for Cn1nnnc1SCCNCc1cc(Cl)ccc1OCc1ccccc1 ?
DSG3 Ab inh: 99.2; pCIP destab: 3.1; CHT allo act: inactive; CHT inh: inactive; T cell HTS: 413.7; GPR7 antag: 23.6*; GPR7 antag conf: 23.8; MCHR1 antag: 43.5*

How did CN1CCN(c2ccc(Cl)cc2NC(=O)c2cccc(S(=O)(=O)N(C)C)c2)CC1 do in these assays?
DSG3 Ab inh: 100.3; pCIP destab: -3.0; CHT allo act: inactive; CHT inh: inactive; T cell HTS: 579.4; GPR7 antag: 24.4*; GPR7 antag conf: 16.2; MCHR1 antag: 13.1

How did O=C(c1ccc(C(F)(F)F)cc1)N1CCC(=O)N(C(COCc2ccc(C(F)(F)F)cc2)Cc2ccccc2)CC1 (centres undefined) do in these assays?
DSG3 Ab inh: 103.7; pCIP destab: -12.4; CHT allo act: inactive; CHT inh: inactive; T cell HTS: inactive; GPR7 antag: -1.6
